Data set [1] concerns A549. In words: Cytotoxicity against human A549 cells assessed as cell viability at 10 uM after 72 hrs by MTT assay relative to control. The data set is classed as functional. As to conditions: A549, 72 h, read-out: Activity. (In general: Tetrazolium assays rely on reduction of a dye to a coloured formazan, in cell work by metabolically active cells.)
The test system of another data set is Calu-1. In words: Cytotoxicity against human Calu1 cells assessed as reduction in cell viability after 72 hrs by MTT assay. The data set is classed as functional, cell-based. As to conditions: Calu-1, 72 h. The method, boiled down:
(§1)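 Cells seeded per well at 5 X 10^3 (PC3MLN4, A549, Calu1, H157, A549-TR), 6 X 10^3 (PC3) or 8 X 10^3 (SKOV3). SKOV3 grown in McCoy's 5A, others in RPMI-1640, 10% FBS. Next day 2X drug added, 3.2 nM-50 µM five-fold dilutions, 72 hr.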

The test system of data set [2] is PC-3. In words: Cytotoxicity against human PC3 cells assessed as reduction in cell viability after 72 hrs by MTT assay. As to conditions: PC-3, 72 h. The format is functional, cell-based. The method, boiled down:
as §1

Data set [3] is described as follows: Antitumor activity against human PC3MLN4 cells xenografted in nude mouse assessed as reduction in tumor volume at 30 mg/kg, ip administered every other day 3 times per week for 2 weeks. The format is functional. The method, boiled down:
(§2)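 PC3MLN4 cells (1 X 10^6) in growth factor reduced Matrigel/HBSS injected subcutaneously between the scapulae of athymic nude mice. Dosing began day 13 at tumor volume about 35 mm3. Randomized groups of 4-5 mice got 30 mg/kg IP in 5% DMSO/HBSS, or vehicle alone. Tumor (calipers) and body weight measured on dosing days and 3 days after last dose. Mean ± SEM, t-test.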
For orientation: In xenograft studies the graft and the host belong to different species.

Data set [4] deals with PC-3. The data set can be described thus: Cytotoxicity against human PC3 cells assessed as cell viability at 10 uM after 72 hrs by MTT assay relative to control. The data set is classed as functional. The settings on record: PC-3, 72 h, read-out: Activity.
The test system of another data set is Mus musculus. In words: Toxicity in nude mouse xenografted with human PC3MLN4 cells assessed as reduction in body weight at 30 mg/kg, ip administered every other day 3 times per week for 2 weeks measured 3 times per week during compound dosing relative to control. The format is organism-based. The settings on record: in vivo, 336 h. In outline:
as §2

A short description of the next data set: physchem. As to conditions: PBS buffer, pH 7.4.
The subject of data set [5] is A549. The data set can be described thus: Cytotoxicity against human A549 cells assessed as reduction in cell viability after 72 hrs by MTT assay. The data set is classed as functional, cell-based. The settings on record: A549, 72 h. In outline:
as §1

For data set [6], the species on record is Homo sapiens. The data set can be described thus: Upregulation of Cyclin-B1 protein expression in human PC3MLN4 cells at 1 uM after 24 hrs by Western blot method. The data set is classed as functional, cell-based. The method, boiled down:
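PC3MLN4 cells were treated 24 hr and lysed in 50 mM Tris pH 7.5, 150 mM NaCl, 10 mM NaF, 0.5% NP40 with protease inhibitors. Equal protein (BCA) was run on SDS-PAGE and transferred to nitrocellulose, then blocked in 5% milk/TBST. Blots were probed for cyclin B1 with GAPDH as loading control, using HRP secondary and ECL.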

Data set [7] can be described thus: Cytotoxicity against human PC3MLN4 cells assessed as cell viability at 1 uM after 72 hrs by MTT assay relative to control. The format is functional. The settings on record: read-out: Activity.
Another data set has as its system A549/TR. The data set can be described thus: Cytotoxicity against human A549/TR cells assessed as reduction in cell viability after 72 hrs by MTT assay. The data set is classed as functional, cell-based. The method, boiled down:
as §1

Data set [8] is described as follows: Cytotoxicity against human PC3MLN4 cells assessed as reduction in cell viability after 72 hrs by MTT assay. The data set is classed as functional, cell-based. The method, boiled down: as §1
The species entered for data set [9] is Homo sapiens. The data set can be described thus: Disruption of microtubule dynamics in human PC3MLN4 cells at 1 uM after 48 hrs by immunofluorescence microscopic method. The data set is classed as cell-based. In outline: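 PC3MLN4 cells on coverslips were treated 48 hr at 1 µM. They were fixed in 4% PFA 15 min and permeabilized in 0.2% Triton X-100 8 min. Blocking was 2% goat serum/2% BSA 1 hr. Anti-α-tubulin 1:200 for 1 hr was followed by Alexa Fluor 488 secondary 1:400 for 45 min, with DAPI 500 nM counterstain and imaging at 100X and 200X.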

Data set [10] in a line: Cytotoxicity against human PC3MLN4 cells assessed as cell viability at 10 uM after 72 hrs by MTT assay relative to control. The format is functional. The settings on record: read-out: Activity.
In data set [11] the test system is A549. The data set can be described thus: Cytotoxicity against human A549 cells assessed as cell viability at 1 uM after 72 hrs by MTT assay relative to control. As to conditions: A549, 72 h, read-out: Activity. The format is functional.
Data set [12] is described as follows: Kinetic solubility in pH 7.4 PBS buffer sonicated for 30 mins by HPLC-UV method.
The test system of the next data set is SK-OV-3. The data set can be described thus: Cytotoxicity against human SKOV3 cells assessed as reduction in cell viability after 72 hrs by MTT assay. The format is functional, cell-based. As to conditions: SK-OV-3, 72 h. In outline:
as §1

Data set [13] deals with PC-3. In words: Cytotoxicity against human PC3 cells assessed as cell viability at 1 uM after 72 hrs by MTT assay relative to control. The format is functional. The settings on record: PC-3, 72 h, read-out: Activity.
A further data set has as its system NCI-H157. In words: Cytotoxicity against human NCI-H157 cells assessed as reduction in cell viability after 72 hrs by MTT assay. The format is functional, cell-based. As to conditions: NCI-H157, 72 h. The method, boiled down: as §1
For data set [14], the species on record is Homo sapiens. The data set can be described thus: Cell cycle arrest in human PC3MLN4 cells assessed as accumulation at G2/M phase at 1 uM after 24 hrs by propidium iodide staining based flow cytometry. The format is functional. In outline:
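PC3MLN4 cells seeded 3 X 10^5/well, next day treated 24 hr at 1 µM, nocodazole 1 µM as control. Floating and adherent cells pooled, fixed in cold 70% ethanol 30 min, then PI plus RNase A for 30 min. 15 X 10^3 cells acquired by FACS. G1/S/G2 fractions from Dean-Jett-Fox fit.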
A general note: A flow cytometer gives signals particle by particle.

Structures are written as SMILES. pEC50: −log10 of the molar value. Converted amounts (≈) assume the structure as drawn. The source made the active and inactive calls. No cut-off for these calls is given here.

In general, pEC50 refers to the EC50 on a negative log10 scale, so that one unit is a factor of ten. As a reminder, the thermodynamic solubility is the concentration in solution at equilibrium with solid. For orientation: kinetic solubility means solubility judged after dilution from a stock solution rather than from solid. Consider `COC(=O)Nc1nc2cc(C(=O)c3ccc(N(C)C4COC4)cc3)ccc2[nH]1`, for which the viability at 10 µM in the data set on A549 [1] turned out to be 42.2%; with PC-3 [4], 33.6%; in [10], 23.2%. For the same molecule, the pEC50 with Calu-1 is 5.80; with PC-3 [2], 5.80; in the data set with A549 [5], 5.85; with A549/TR, 5.42; in data set [8], 6.05; in the data set on SK-OV-3, 6.00. The pEC50 with NCI-H157 was 5.62. Besides, the T/C in data set [3] came to 0.36. Besides, the Activity result with Mus musculus is given as “Non-Toxic”. Moreover, the thermodynamic solubility at 24 h in the data set “physchem” turned out to be 361 µM (≈ 137 µg/mL). Also, the outcome in the data set listed under Homo sapiens [6], in the data set filed under Homo sapiens [9] and in the data set listed under Homo sapiens [14] was Active. In addition, the viability at 1 µM was 34.9% in data set [7], 50.2% in the data set on A549 [11] and 44.5% in the data set on PC-3 [13]. The solubility (kinetic) at 0.5 h in [12] was determined as 253 µM (≈ 96.2 µg/mL).
